Published values from different studies.
Each line is one published result; the experiments were not run side by side.
Pancreatic alpha-amylase: Pancreatic alpha-amylase (Homo sapiens, UniProt P04746)
PDE4C: 3',5'-cyclic-AMP phosphodiesterase 4C (PDE4C, Homo sapiens, UniProt Q08493)
ALB: Albumin (ALB, Bos taurus, UniProt P02769)
CYP3A7: Cytochrome P450 3A7 (CYP3A7, Homo sapiens, UniProt P24462)

| SMILES | target | assay | conditions | quantity | result |
| --- | --- | --- | --- | --- | --- |
| CCN(CC)c1ccc(/C=N/c2ccccc2F)c(O)c1 | Pancreatic alpha-amylase | enzyme activity, inhibitor, absorbance |  | IC50 | 255 µM |
| CN(C)C(=O)c1cc2cnc(Nc3ccc(N4CCNCC4)cn3)nc2n1C1CCCC1 | PDE4C | enzyme activity, inhibitor, TR-FRET |  | IC50 | 4.4 µM |
| CCN(CC)c1ccc(/C=N/c2ccc(F)c(Cl)c2)c(O)c1 | Pancreatic alpha-amylase | enzyme activity, inhibitor, absorbance |  | IC50 | 190 µM |
| CCc1c(C)nc(-c2ccc(Cl)s2)nc1Nc1ccc(CC(=O)O)cc1 | PDE4C | enzyme activity, inhibitor, FP |  | IC50 | ~63 µM |
| OC[C@H]1O[C@@H](Oc2cc3c4c(c2)[C@@H]([C@@H]2c5cc(O)cc6c5[C@@H](c5cc(O)cc(O)c5[C@H]2c2ccc(O)cc2)[C@H](c2ccc(O)cc2)O6)[C@H](c2ccc(O)cc2)c2c(O)cc(O)cc2[C@H]4[C@H](c2ccc(O)cc2)O3)[C@H](O)[C@@H](O)[C@@H]1O | Pancreatic alpha-amylase | enzyme activity, inhibitor |  | IC50 | > 100 µM |
| N=c1c[n+](N2CCOCC2)[n-]o1 | NAD-dependent protein deacylase sirtuin-5, mitochondrial (SIRT5, Homo sapiens, UniProt Q9NXA8) | enzyme activity, inhibitor, HPLC |  | IC50 | 8 µM |
| C[C@@H](O)[C@H](NC(=O)[C@H](Cc1ccc(O)cc1)NC(=O)[C@H](Cc1ccc(O)cc1)NC(=O)[C@H](CO)NC(=O)[C@H](CCCNC(=N)N)NC(=O)[C@H](Cc1c[nH]cn1)NC(=O)[C@@H](N)Cc1c[nH]c2ccccc12)C(=O)N[C@@H](Cc1c[nH]c2ccccc12)C(=O)N[C@@H](CC(N)=O)C(=O)O | ALB | binding, SPR |  | Kd | 6.12 µM |
| CCN(CC)c1ccc(/C=N/c2ccc(Cl)cc2)c(O)c1 | Pancreatic alpha-amylase | enzyme activity, inhibitor, absorbance |  | IC50 | 63.5 µM |
| O=C(C=Cc1ccccc1)Nc1cc(-c2ccnc(N3CCC(O)CC3)c2)ccn1 | Retinoic acid receptor RXR-alpha (RXRA, Homo sapiens, UniProt P19793) | binding, SPR |  | Kd | 0.78 µM |
| COc1ccc2c(O[C@@H]3C[C@H]4C(=O)N[C@]5(C(=O)NS(=O)(=O)C6CC6)C[C@H]5/C=C\CCCCN(C)C(=O)[C@@H]4C3)cc(-c3nc(C(C)C)cs3)nc2c1C | CYP3A7 | enzyme activity, inhibitor, mass spectrometry | 5 min | IC50 | 16.1 µM |
| Oc1ccc([C@@H]2c3c(O)cc(O)cc3[C@@H]3c4c(cc(O)c5c4[C@@H]2[C@H](c2ccc(O)cc2)[C@H]5c2cc(O)cc4c2[C@@H](c2cc(O)cc(O)c2)[C@H](c2ccc(O)cc2)O4)O[C@H]3c2ccc(O)cc2)cc1 | Pancreatic alpha-amylase | enzyme activity, inhibitor |  | IC50 | 6.1 µM |
| CC(C)(C)OC(=O)N[C@H]1CCCCC/C=C\[C@@H]2C[C@@]2(C(=O)NS(=O)(=O)C2CC2)NC(=O)[C@@H]2C[C@@H](OC(=O)N3Cc4cccc(F)c4C3)CN2C1=O | CYP3A7 | enzyme activity, inhibitor, mass spectrometry | 5 min | IC50 | 21.9 µM |
| O=C1CCc2ccccc2O1 | Carbonic anhydrase 9 (CA9, Homo sapiens, UniProt Q16790) | enzyme activity, inhibitor, stopped-flow |  | Ki | 4.1 µM |
| CC(C)(C)[C@@H]1NC(=O)O[C@@H]2CCC[C@H]2OC/C=C/C(F)(F)c2nc3ccccc3nc2O[C@@H]2C[C@@H](C(=O)N[C@]3(C(=O)NS(=O)(=O)C4(C)CC4)C[C@H]3C(F)F)N(C2)C1=O | CYP3A7 | enzyme activity, inhibitor, mass spectrometry | 5 min | IC50 | 12.1 µM |
| CC(C)C[C@H](NC(=O)[C@H](CC(N)=O)NC(=O)[C@H](Cc1c[nH]c2ccccc12)NC(=O)[C@@H](NC(=O)[C@H](Cc1ccc(O)cc1)NC(=O)[C@H](Cc1ccc(O)cc1)NC(=O)[C@H](CO)NC(=O)[C@H](CCCNC(=N)N)NC(=O)[C@H](Cc1c[nH]cn1)NC(=O)[C@@H](N)Cc1c[nH]c2ccccc12)[C@@H](C)O)C(=O)O | ALB | binding, SPR |  | Kd | 3.99 µM |
